The source made the active and inactive calls. No cut-off for these calls is given here.
Tests used:
Rattus norvegicus [1] = assay: The compound was tested for antihypertensive effect in spontaneously hypertensive rat (SHR), expressed as fall in blood pressure (BP) at 100 mg/kg dose given orally; Inactive; type: functional, organism-based; design: dose 100 mg/kg
Method in brief: (§1)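 Male SHR, about 16 weeks old, with systolic pressure above 150 mmHg, held in restraint cages. Tail-cuff occlusion was raised to 250 mmHg and then lowered, after 1 h acclimation and at least 3 baseline readings. Dosing was by daily gavage in 3% cornstarch/5% PEG-400/Tween 80 for 2 or 4 days, with 4–6 rats per drug. Readings at 1, 2, 3 and 24 h; peak fall reported.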

Canis familiaris [2] = assay: Antihypertensive activity in unanesthetized renal hypertensive dogs measured as Heart Rate (HR) (beats/min) at 60 mg per kg dose after peroral administration on day 2; type: functional, Canis lupus familiaris; details: route oral
Method in brief: (§2)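 Renal hypertensive dogs, unanesthetized. Drug given orally once daily as solid in gelatin capsule. Blood pressure and heart rate read at 1.5, 3, 6 and 24 h after each dose. Value is the maximum change over the daily monitored session, mean ± SE. MBP in mm Hg, HR in beats/min, p < 0.05 flagged.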

Canis familiaris [3] = assay: Antihypertensive activity in unanesthetized renal hypertensive dogs measured as Heart Rate (HR) (beats/min) at 60 mg per kg dose after peroral administration on day 3; type: functional, Canis lupus familiaris; details: route oral; method in brief: as §2
Canis familiaris [4] = assay: Antihypertensive activity in unanesthetized renal hypertensive dogs measured as Heart Rate (HR) (beats/min) at 60 mg per kg dose after peroral administration on day1; type: functional, Canis lupus familiaris; details: route oral; method in brief: as §2
Canis familiaris [5] = assay: Antihypertensive activity in unanesthetized renal hypertensive dogs measured as mean Blood Pressure at 60 mg per kg dose after peroral administration on day 2; type: functional, Canis lupus familiaris; details: route oral; method in brief: as §2
Canis familiaris [6] = assay: Antihypertensive activity in unanesthetized renal hypertensive dogs measured as mean Blood Pressure at 60 mg per kg dose after peroral administration on day 3; type: functional, Canis lupus familiaris; details: route oral; method in brief: as §2
Canis familiaris [7] = assay: Antihypertensive activity in unanesthetized renal hypertensive dogs measured as mean Blood Pressure at 60 mg per kg dose after peroral administration on day1; type: functional, Canis lupus familiaris; details: route oral; method in brief: as §2
Rattus norvegicus [8] = assay: The compound was tested for antihypertensive effect in spontaneously hypertensive rat (SHR), expressed as fall in blood pressure (BP) at 100 mg/kg dose given orally; type: functional; details: route oral; method in brief: as §1
Canis familiaris [9] = assay: Antihypertensive activity in unanesthetized renal hypertensive dogs measured as Heart Rate (HR) (beats/min) at 100 mg per kg dose after peroral administration on day1; type: functional, Canis lupus familiaris; details: route oral
Method in brief: (§3)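 Renal hypertensive dogs, unanesthetized. Test compound given orally once daily as a solid in a gelatin capsule. Blood pressure was taken at 1.5, 3, 6 and 24 h after each daily dose. Activity is the maximum change in mean blood pressure or heart rate over each daily session. Values are mean ± SE, with significance marked at p < 0.05.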

Canis familiaris [10] = assay: Antihypertensive activity in unanesthetized renal hypertensive dogs measured as Heart Rate (HR) (beats/min) at 100 mg per kg dose after peroral administration on day 2; type: functional, Canis lupus familiaris; details: route oral; method in brief: as §3
Canis familiaris [11] = assay: Antihypertensive activity in unanesthetized renal hypertensive dogs measured as Heart Rate (HR) (beats/min) at 100 mg per kg dose after peroral administration on day 3; type: functional, Canis lupus familiaris; details: route oral; method in brief: as §3
Canis familiaris [12] = assay: Antihypertensive activity in unanesthetized renal hypertensive dogs measured as HeartHeart Rate (HR) (beats/min) at 100 mg per kg dose after peroral administration on day 4 ((p<0.05); type: functional, Canis lupus familiaris, Heart; details: route oral; method in brief: as §3
Canis familiaris [13] = assay: Antihypertensive activity in unanesthetized renal hypertensive dogs measured as mean Blood Pressure at 100 mg per kg dose after peroral administration on day1; type: functional, Canis lupus familiaris; design: unit not given beside the values; details: route oral; method in brief: as §3
Canis familiaris [14] = assay: Antihypertensive activity in unanesthetized renal hypertensive dogs measured as mean Blood Pressure at 100 mg per kg dose after peroral administration on day 2; type: functional, Canis lupus familiaris; details: route oral; method in brief: as §3
Canis familiaris [15] = assay: Antihypertensive activity in unanesthetized renal hypertensive dogs measured as mean Blood Pressure at 100 mg per kg dose after peroral administration on day 3 (p<0.05); type: functional, Canis lupus familiaris; details: route oral; method in brief: as §3
Canis familiaris [16] = assay: Antihypertensive activity in unanesthetized renal hypertensive dogs measured as mean Blood Pressure at 100 mg per kg dose after peroral administration on day 4 (p<0.05); type: functional, Canis lupus familiaris; details: route oral; method in brief: as §3
Rattus norvegicus [17] = assay: Antihypertensive effect in spontaneously hypertensive rat (SHR), expressed as fall in blood pressure (BP) at 50 mg/kg dose given orally; type: functional; details: route oral; method in brief: as §1
Rattus norvegicus [18] = assay: The compound was tested for antihypertensive effect in spontaneously hypertensive rat (SHR), expressed as fall in blood pressure (BP) at 50 mg/kg dose given orally; Inactive; type: functional, organism-based; design: dose 50 mg/kg; method in brief: as §1
Rattus norvegicus [19] = assay: The compound was tested for antihypertensive effect in spontaneously hypertensive rat (SHR), expressed as fall in blood pressure (BP) at 25 mg/kg dose given orally; type: functional; details: route oral; method in brief: as §1
Rattus norvegicus [20] = assay: The compound was tested for antihypertensive effect in spontaneously hypertensive rat (SHR), expressed as fall in blood pressure (BP) at 50 mg/kg dose given orally; (3/3 dead); type: functional
Rattus norvegicus [21] = assay: The compound was tested for antihypertensive effect in spontaneously hypertensive rat (SHR), expressed as fall in blood pressure (BP) at 50 mg/kg dose given orally; type: functional; details: route oral; method in brief: as §1
Canis familiaris [22] = assay: Antihypertensive activity in unanesthetized renal hypertensive dogs measured as Heart Rate (HR) (beats/min) at 100 mg per kg dose after peroral administration on day 2 (p<0.05); type: functional, Canis lupus familiaris; details: route oral; method in brief: as §3
Canis familiaris [23] = assay: Antihypertensive activity in unanesthetized renal hypertensive dogs measured as mean Blood Pressure at 100 mg per kg dose after peroral administration on day 2 (p<0.05); type: functional, Canis lupus familiaris; details: route oral; method in brief: as §3
Canis familiaris [24] = assay: Antihypertensive activity in unanesthetized renal hypertensive dogs measured as mean Blood Pressure at 100 mg per kg dose after peroral administration on day 2((p<0.05); type: functional, Canis lupus familiaris; details: route oral; method in brief: as §3
Canis familiaris [25] = assay: Antihypertensive activity in unanesthetized renal hypertensive dogs measured as mean Blood Pressure at 100 mg per kg dose after peroral administration on day 3; type: functional, Canis lupus familiaris; details: route oral; method in brief: as §3
Canis familiaris [26] = assay: Antihypertensive activity in unanesthetized renal hypertensive dogs measured as Heart Rate (HR) (beats/min) at 100 mg per kg dose after peroral administration on day 3 p<0.05; type: functional, Canis lupus familiaris; details: route oral; method in brief: as §3
Canis familiaris [27] = assay: Antihypertensive activity in unanesthetized renal hypertensive dogs measured as Heart Rate (HR) (beats/min) at 100 mg per kg dose after peroral administration on day1 (p<0.05); type: functional, Canis lupus familiaris; details: route oral; method in brief: as §3
Canis familiaris [28] = assay: Antihypertensive activity in unanesthetized renal hypertensive dogs measured as Heart Rate (HR) (beats/min) at 100 mg per kg dose after peroral administration on day 4; type: functional, Canis lupus familiaris; details: route oral; method in brief: as §3
Canis familiaris [29] = assay: Antihypertensive activity in unanesthetized renal hypertensive dogs measured as mean Blood Pressure at 100 mg per kg dose after peroral administration on day 4; type: functional, Canis lupus familiaris; details: route oral; method in brief: as §3
Rattus norvegicus [30] = assay: The compound was tested for antihypertensive effect in spontaneously hypertensive rat (SHR), expressed as fall in blood pressure (BP) at 10 mg/kg dose given orally; type: functional; details: route oral
Rattus norvegicus [31] = assay: The compound was tested for antihypertensive effect in spontaneously hypertensive rat (SHR), expressed as fall in blood pressure (BP) at 50 mg/kg dose given per orally; type: functional; details: route oral; method in brief: as §1

## CCCCS(=O)(=O)Nc1ccc(C(=O)O)nc1
Rattus norvegicus [1]
  BP: inactive

## CCCCc1ccc(C(=O)O)nc1 [FUSARIC ACID]
Canis familiaris [2]
  HR: 35
Canis familiaris [3]
  HR: 33
Canis familiaris [4]
  HR: 32
Canis familiaris [5]
  MBP: -45
Canis familiaris [6]
  MBP: -30
Canis familiaris [7]
  MBP: -50
Rattus norvegicus [8]
  BP: >60 mmHg

## O=C(O)c1ccc(NCc2cccc(F)c2)cn1
Canis familiaris [9]
  Maximum change in heart rate: 35
Canis familiaris [10]
  HR: 78
Canis familiaris [11]
  HR: 51
Canis familiaris [12]
  HR: 44
Canis familiaris [13]
  MBP: -30
Canis familiaris [14]
  MBP: -46
Canis familiaris [15]
  MBP: -56
Canis familiaris [16]
  MBP: -51
Rattus norvegicus [17]
  BP: >60 mmHg

## CCNC(=O)c1ccc(NCc2ccc(F)cc2)cn1
Rattus norvegicus [18]
  BP: inactive

## CCOC(=O)Nc1ccc(C(=O)OC)nc1
Rattus norvegicus [1]
  BP: inactive

## O=C(O)c1ccc(NCc2ccc(Cl)c(Cl)c2)cn1
Rattus norvegicus [17]
  BP: <20 mmHg

## CN(Cc1cccc(Cl)c1)c1ccc(C(N)=O)nc1
Rattus norvegicus [19]
  BP: <20 mmHg

## CC(C)(C)c1ccc(CNc2ccc(C(=O)O)nc2)cc1
Rattus norvegicus [17]
  BP: <20 mmHg

## COc1cc(CNc2ccc(C(=O)O)nc2)cc(OC)c1OC
Rattus norvegicus [17]
  BP: <20 mmHg

## O=C(O)c1ccc(NCC2CCCCC2)cn1
Rattus norvegicus [20]
  BP: >20 mmHg

## CN(Cc1ccccc1)c1ccc(C(=O)O)nc1
Rattus norvegicus [17]
  BP: >40 mmHg

## O=C(O)c1ccc(NCc2cccc(Br)c2)cn1
Rattus norvegicus [17]
  BP: >20 mmHg

## CC(Nc1ccc(C(=O)O)nc1)c1ccc(F)cc1 (centres undefined)
Rattus norvegicus [21]
  BP: >40 mmHg

## CN(C)C(=O)c1ccc(NCc2ccc(F)cc2)cn1
Canis familiaris [9]
  Maximum change in heart rate: 20
Canis familiaris [22]
  HR: 112
Canis familiaris [23]
  MBP: -67
Rattus norvegicus [17]
  BP: >60 mmHg

## CN(Cc1cccc(Cl)c1)c1ccc(C(=O)O)nc1
Canis familiaris [13]
  MBP: -21
Canis familiaris [14]
  MBP: -25
Rattus norvegicus [8]
  BP: >80 mmHg
Rattus norvegicus [17]
  BP: >80 mmHg
Rattus norvegicus [19]
  BP: >40 mmHg

## CC(Nc1ccc(C(=O)O)nc1)c1ccccc1 (centres undefined)
Rattus norvegicus [17]
  BP: >80 mmHg

## Cc1cccc(CN(C)c2ccc(C(=O)O)nc2)c1
Rattus norvegicus [17]
  BP: >20 mmHg

## O=C(O)c1ccc(Nc2ccccc2)cn1
Rattus norvegicus [18]
  BP: inactive

## O=C(O)c1ccc(NCc2cccc(Cl)c2)cn1
Canis familiaris [9]
  Maximum change in heart rate: 16
Canis familiaris [10]
  HR: 11
Canis familiaris [11]
  HR: 11
Canis familiaris [24]
  MBP: -9
Canis familiaris [13]
  MBP: -15
Canis familiaris [25]
  MBP: -4
Rattus norvegicus [8]
  BP: >60 mmHg

## O=C(O)c1ccc(NCc2ccccc2)cn1
Canis familiaris [26]
  HR: 52
Canis familiaris [27]
  HR: 74
Canis familiaris [10]
  HR: 61
Canis familiaris [28]
  HR: 48
Canis familiaris [13]
  MBP: -32
Canis familiaris [14]
  MBP: -14
Canis familiaris [25]
  MBP: -13
Canis familiaris [29]
  MBP: -6
Rattus norvegicus [30]
  BP: >40 mmHg
Rattus norvegicus [17]
  BP: >80 mmHg
Rattus norvegicus [19]
  BP: >60 mmHg

## NNC(=O)c1ccc(NCc2ccc(F)cc2)cn1
Rattus norvegicus [17]
  BP: >40 mmHg

## NC(=O)c1ccc(NCc2ccc(F)cc2)cn1
Rattus norvegicus [17]
  BP: >40 mmHg

## CN(Cc1cccc(Br)c1)c1ccc(C(=O)O)nc1
Rattus norvegicus [17]
  BP: >40 mmHg

## O=C(Nc1ccc(C(=O)O)nc1)c1ccccc1
Rattus norvegicus [8]
  BP: >20 mmHg

## O=C(O)c1ccc(NCCCc2ccccc2)cn1
Rattus norvegicus [8]
  BP: >40 mmHg

## CCCCNc1ccc(C(=O)OC)nc1
Rattus norvegicus [31]
  BP: <20 mmHg

## COc1cccc(CN(C)c2ccc(C(=O)O)nc2)c1
Rattus norvegicus [17]
  BP: >20 mmHg

## O=Cc1ccc(NCc2ccc(F)cc2)cn1
Rattus norvegicus [17]
  BP: >80 mmHg

## CN(Cc1cccc(Cl)c1)c1ccc(CO)nc1
Rattus norvegicus [17]
  BP: >40 mmHg

## NC(=O)c1ccc(CNc2ccc(C(=O)O)nc2)cc1
Rattus norvegicus [17]
  BP: <20 mmHg

## COc1cccc(CNc2ccc(C(=O)O)nc2)c1
Rattus norvegicus [17]
  BP: >20 mmHg

## O=C(O)c1ccc(N(Cc2cccc(Cl)c2)Cc2cccc(Cl)c2)cn1
Rattus norvegicus [8]
  BP: >20 mmHg

Source: ChEMBL document CHEMBL1121372, “Synthesis and antihypertensive activity of 5-amino-2-pyridinecarboxylic acid derivatives” (1980)
